Rows were chosen to be rich in hits. Some 4.1% of all compounds tested hit in one or more screens of this group.
Cl transport mod = modulators of human KCC2 chloride dependent transport; Q9H2X9; 190,000 tested, 2.2% active; AID 1456; KCC2 cells, thallium flux FluoZin-2 fluorescence; B-score of Tl+ flux slope (higher = more flux/activation; lower = inhibition) at 10 µM;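 active = thallium flux slope and its plate-corrected score both differing from the plate sample mean at a set confidence after two filtering rounds, in either direction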;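 note: slope of fluorescence scaled to starting intensity during 10 to 20 s after thallium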
KCNK3 inh = human KCNK3 channel inhibition, primary screen; O14649; CHO-KCNK3 thallium flux, FluxOR fluorescence; hits give low values; B-score at 10 µM; 340,000 tested, 0.84% active;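 active = B-score under library mean minus 4 SD, starting fluorescence ratio at most library mean plus 5 SD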;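 note: more negative B-score means stronger inhibition of thallium flux through KCNK3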
Target sequence (O14649 whole entry, looked up): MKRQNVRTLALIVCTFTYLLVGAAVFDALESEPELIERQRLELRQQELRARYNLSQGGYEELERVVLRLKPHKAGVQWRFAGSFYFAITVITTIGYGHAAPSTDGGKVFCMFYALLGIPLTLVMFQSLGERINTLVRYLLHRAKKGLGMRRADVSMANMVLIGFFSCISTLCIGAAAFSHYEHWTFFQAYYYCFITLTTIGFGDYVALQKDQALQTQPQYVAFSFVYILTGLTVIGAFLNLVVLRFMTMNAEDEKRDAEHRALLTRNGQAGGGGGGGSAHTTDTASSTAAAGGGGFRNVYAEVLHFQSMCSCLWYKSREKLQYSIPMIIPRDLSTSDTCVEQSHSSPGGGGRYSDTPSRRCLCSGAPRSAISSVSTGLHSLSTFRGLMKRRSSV
KCNQ1 act = potentiators or activators of human KCNQ1 potassium channel; CHO-K1 KCNQ1, thallium flux FluxOR fluorescence; hits give high values; P51787; 310,000 tested, 0.35% active; B-score at 10 µM;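 active = fluorescence ratio B-score, a plate-corrected score, at least three library SD, with initial intensity B-score within 5 SD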
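assay system = CHO-K1 cells stably expressing KCNQ1 | medium = assay buffer, equal DMSO in all wells | timing = 37 °C overnight plating, 90-min dark dye load, 20-min compound pretreatment | measured by = kinetic FluxOR thallium fluorescence, 10-s 1-Hz baseline, 110-s post-stimulus read | measure = fluorescence change relative to baseline, converted to B score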
KCNK9 block = blocks the human KCNK9 two-pore domain potassium channel | HEK293 KCNK9, FluxOR thallium flux fluorescence; hits give low values | AID 488922 | 310,000 tested, 1.2% active | B-score at 10 µM | Q9NPC2;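 active = ratio B-score over 3 SD below the library mean, with starting fluorescence within 5 SD of its mean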;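 note: negative B-score means less thallium flux so channel inhibition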
hERG rescue = hERG (human) protection from proarrhythmic block. Q12809. CHO-hERG, FluxOR thallium flux, dofetilide IC70 present. activation (rescue from dofetilide block), less the hit threshold, % at 10 µM. 310,000 tested, 0.51% active;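 active = activation above the mean of controls blocked by dofetilide plus 5 SD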;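 note: thallium influx through hERG after potassium depolarization seen as dye fluorescence rise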
KCNQ1 inh = blocks the human KCNQ1 potassium channel. CHO-K1 KCNQ1, FluxOR thallium flux fluorescence; hits give high values. B-score at 10 µM. 310,000 tested, 1.3% active;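 active = compounds whose thallium flux B-score, printed positive for inhibition, exceeds three library SD while starting fluorescence stays within three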;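 note: channel opened by potassium depolarization with thallium stimulus after 20 min compound exposure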
Hits are given with their value; - = inactive; . = no result given.

SMILES	Cl transport mod	KCNK3 inh	KCNQ1 act	KCNK9 block	hERG rescue	KCNQ1 inh
CN1CCCc2cc3c(C(F)(F)F)cc(=O)oc3nc21	-	-	-	-	-	11
Cc1ccc(-n2c(C)nc3c(cnn3-c3ccccc3Cl)c2=O)cc1C	-	-	-	-	-	-
C/C(=N\NC(=O)c1csc(C)c1C)c1ccc(Cl)s1	22	-	-	-	-	-
O=C(O)c1ccc(NC2(C(=O)O)CCCC2)cc1	.	-	.	.	.	.
COc1ccc(OC)c(NC(=S)N2CCC(C(O)(c3ccccc3)c3ccccc3)CC2)c1	-	-	44	-	-	-
Cc1ccc(S(=O)(=O)NCc2ccccc2)cc1C(=O)NC(C)c1ccc(S(N)(=O)=O)cc1 (centres undefined)	.	-	.	.	.	.
CCN(CC)S(=O)(=O)c1ccc(Cl)c(C(=O)Nc2ccc(Cl)cc2[N+](=O)[O-])c1	-	-	-	-6.62	-	-
CC(=O)Nc1nc(=O)c2ccccc2s1	-	-	-	-	-	-
CC1=C(C(=O)OCC(C)C)C(c2cccc(F)c2)N2C(=O)C(C)SC2=N1 (centres undefined)	.	-	-	-7.9	-	-
CCC(C(=O)NCCCN1CCN(CCCNC(=O)C(CC)c2ccccc2)CC1)c1ccccc1 (centres undefined)	.	-	-	-	4.9	-
O=C(CCC(=O)c1ccc(Cl)cc1)OCC(=O)c1ccccc1	-	-	-	-	8.9	-
COc1ccc(-c2csc(NC(=O)C3=NN(c4ccccc4)C(=O)CC3)n2)cc1	-	-	105	-	-	-
CC(C)COc1ccc(CNC(=S)N/N=C/c2ccc([N+](=O)[O-])cc2)cc1	-	-	-	-	-	-
C=CCNC(=O)C(C#N)c1nc2ccccc2nc1N1CCCCCC1 (centres undefined)	.	-	-	-	-	6
CC(C)(C)c1ccc(C(=O)NC(=S)N2CCCCCC2)cc1	.	-	22	-	8.4	-
CCCN(CCC)C1=CC(=[N+]2CCCC2)CC(C)(C)C1	-	-	-	-	-	6
COCC(=O)N1CCC(Oc2ccc(C(=O)N(C)C(C)c3ccon3)cc2)CC1 (centres undefined)	.	-	-	-	-	-
O=C(CC(=O)Nc1ccccn1)Nc1ccccn1	.	-	-	-	-	-
Cc1sc2nc(SCC(=O)N(C)Cc3ccccc3)n(-c3ccccc3)c(=O)c2c1C	-	-8.7	-	-	-	-
Cn1c(SCC(=O)N2c3ccccc3Sc3ccc(Cl)cc32)nnc1-c1ccco1	-	-	.	.	.	.
CCc1nn2c(=O)cc(COC(=O)c3ccc(SC)cc3OC)nc2s1	.	-	.	.	.	.
O=c1cc(CN2CCN(S(=O)(=O)c3cccc(Cl)c3)CC2)c2ccc(O)cc2o1	.	-	.	.	.	.
Fc1ccccc1-c1nc(NC2CCCC2)c2ccccc2n1	.	-	-	-	-	6
C=C(CN(C)C)C(=O)c1cc(C)ccc1C	.	-	.	.	.	.
CC(C)(/C=N/O)/[N+]([O-])=C/c1ccccc1	-	-	-	-	-	7
SMILES	Cl transport mod	KCNK3 inh	KCNQ1 act	KCNK9 block	hERG rescue	KCNQ1 inh
O=C(NCC(=O)N1CCN(C(=O)c2ccccc2)CC1)c1ccc(Cl)cc1Cl	.	-	.	.	.	.
CCc1ccc(CN(C)CC(=O)Nc2ccc(S(=O)(=O)N3CCOCC3)cc2)cc1	.	-	.	.	.	.
O=C(NCc1cccnc1)C1CC(c2ccc(Cl)c(Cl)c2)=NO1 (centres undefined)	.	-	-	-	-	-
O=C(c1cccs1)c1ccc(-c2cccs2)s1	.	-	-	-6.8	-	-
c1ccc2c(c1)[nH]c1c(N3CCCC3)ncnc12	-	-	-	-	-	-
COC(=O)c1cccc(N/C=C(\[N+](=O)[O-])S(=O)(=O)c2ccccc2)c1	.	-	-	-	-	-
CCNC(=S)N/N=C(\C)c1cccc(OC)c1	-	-	-	-	-	-
Cc1cnc(NC(=O)Nc2ccc(OCc3ccccc3)cc2)c(Br)c1	.	-	-	-	-	-
CC1CCCCC1NC(=O)Cn1nc(-c2ccccc2)ccc1=O (centres undefined)	-	-	-	-	4.9	-
CCCN(Cc1ccccc1)C(=S)NC(=O)c1ccccc1[N+](=O)[O-]	69.5	-	-	-	29.0	-
CCCC[C@@H]1C[C@H]1[C@@H](NC(=O)c1cccs1)c1ccc(C(F)(F)F)cc1	.	.	-	-7.32	-	-

Source: PubChem BioAssay
